Bioassay records as filed in PubChem.
The list is not random: actives were taken first. Their share in the collection is about 1.5%.
Lipid droplet: hepatic lipid droplet formation modulation | inhibition, % at 6.5 µM | hit rate 0.4% among 240,000 | AML12 mouse hepatocytes, oleate lipid droplets, BODIPY imaging | AID 1656;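 active = lipid droplet intensity inhibited by at least 50%, with more than 500 cells counted; inconclusive = wells with under 300 cells, treated as cytotoxic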
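Assay system: AML12 hepatocytes (mouse) / Also added: 100 µM oleic acid challenge / Times: overnight treatment with compound plus oleate / Detection: high-content imaging of BODIPY-stained droplets and DAPI nuclei / Evaluation: % inhibition of lipid droplet signal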
PPC-1+TRAIL kill: PPC-1 cancer cell killing with TRAIL present; PPC-1 cells + TRAIL, ATPLite viability luminescence; cell killing (% activity), % at 4 µM or 5 µM; hit rate 0.41% among 220,000; AID 1443;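 active = cell killing above 50% in the first pass at 4 µM, then a duplicate retest at 5 µM averaging 50% or more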;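 also: plate controls were cells with TRAIL plus DMSO for no effect and medium-only wells lacking cells for full effect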
H9c2 TAG inh: triacylglycerol accumulation inhibition; hit rate 0.66% among 230,000; H9c2 cells, Nile Red lipid (TAG) fluorescence; cells loaded with 200 µM oleic acid; inhibition, % at 12.5 µM; AID 651582;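 active = pattern-corrected inhibition of lipid staining of at least 50% with the nuclear-stain viability signal not falling by more than 50%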;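 also: 0% = DMSO wells and 100% = triacsin C control wells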
STAT1 inh: inhibitors of IFN-gamma induced STAT1 signaling. NIH 3T3 STAT1-luciferase reporter, luminescence. inhibition, % at 5.5 µM. hit rate 0.35% among 200,000. AID 920;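 active = inhibition above a set limit, the mean inhibition across all tested compounds plus 3 SD, cut at about 34% in these data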;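 also: 0% = IFN-gamma with DMSO and 100% = IFN-gamma with 300 µM nifuroxazide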
Platelet DG rel: platelet dense granule release activity. hit rate 0.22% among 300,000. human platelet-rich plasma, SFLLRN dense granule ATP release, luminescence. inhibition, %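 (compounds screened at 7.5 µM in platelet-rich plasma)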;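 active = mean replicate score, as percent of positive control, at or above 50; inconclusive = mean below 50 but at least one replicate at or above 50; inactive = mean and every replicate below 50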
STAT3 blocker: STAT3 signaling inhibition; U3A cells, IL-6 STAT3-luciferase reporter, luminescence; host cell line lacks STAT1; inhibition, % at 5.5 µM; hit rate 0.89% among 190,000;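 active = inhibition above the mean inhibition across all screened compounds plus 3 SD, cut at about 44% in these data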;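 also: 0% = DMSO only wells and 100% = 100 µM nifuroxazide control wells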
Starred values were filed as active, the others as inactive; ? = inconclusive; · = not tested or not shown.

SMILES | Lipid droplet | PPC-1+TRAIL kill | H9c2 TAG inh | STAT1 inh | Platelet DG rel | STAT3 blocker
COc1ccc(-c2nc3ccc([N+](=O)[O-])cc3[nH]2)cc1 | 17 | 24 | · | -93 | 5 | 27
COC(=O)c1ccccc1NC(=O)CSc1nc(C)cc(C)n1 | -22 | 11 | -5 | 1 | -2 | 9
COc1ccc(/C=N\NC(=O)c2c(C)nc3ccc(Br)cn23)cc1 | · | -2 | · | -6 | -1 | -29
C/C(=N/Nc1ccccc1[N+](=O)[O-])c1ccc([N+](=O)[O-])cc1 | 12 | · | · | · | -2 | ·
O=C(NCCSc1c[nH]c2ccccc12)c1c(F)cccc1F | 2 | 15 | -8 | -10 | 74* | ·
Cc1ccc(-c2ccc(/C=N\NC(=O)c3cc4c(ccc5ccccc54)o3)o2)cc1[N+](=O)[O-] | · | 3 | 64* | 1 | -9 | 6
COc1cc(OC)c(NC(=O)c2cc3ccccc3cc2O)cc1Cl | · | · | 22 | · | · | ·
O=C(O)c1cccc(N/N=C/c2ccc(-c3ccccc3)cc2)c1 | -12 | 23 | 20 | 47* | 37 | 48*
COc1ccc(CCN2C(=O)CC(N3CCOCC3)C2=O)cc1 (stereo unspecified) | 11 | 7 | · | -2 | 2 | 5
COc1ccc([C@H]2N[C@]3(CCCN(CC4CCCCC4)C3=O)[C@H]3C(=O)N(Cc4ccccc4)C(=O)[C@@H]23)cc1 | · | · | -8 | · | · | ·
O=C(Nc1nnc(-c2ccc(Cl)cc2)o1)C1CCCCC1 | -5 | 4 | 18 | · | 5 | ·
CC(=O)c1cccc(-n2nnnc2SCC(=O)N2CCCC2)c1 | 5 | -24 | · | 4 | 50* | 13
COc1cc(/C=N/NC(=O)/C(=C/c2ccccc2)CCO)ccc1O | 20 | 17 | · | -5 | 56* | 4
CC[n+]1c(/C=C2\C=C(C)CC(C)(C)C2)sc2ccccc21 | · | 2 | · | 26 | -2 | 50*
Oc1c(N=Nc2ccccc2)sc2ccccc12 | 18 | 17 | -3 | · | 56* | ·
CC(C)(C)c1cc(CCC(=O)N2CCNCC2)c(C(C)(C)C)cc1O | -3 | 11 | 55* | 7 | 0 | -14
COc1ccc(-n2c(C)c(C(C)=O)c(C(C)=O)c2C)cc1OC | · | 11 | · | 10 | 53* | 8
CC1(C(=O)Nc2cccc3ncccc23)CCN1C(=O)Cc1ccc(-c2ccccc2)cc1 (stereo unspecified) | · | · | 5 | · | · | ·
COc1ccc(NS(=O)(=O)c2ccc(NC(C)=O)cc2)c(OC)c1 | -1 | 9 | -12 | 5 | 0 | 2
N#Cc1c(Cl)nsc1NC(=O)c1ccccc1 | -9 | 17 | 5 | 55* | 2 | 56*
CCOC(=O)c1ccc(NC(=O)CCc2ccc(C)o2)cc1 | · | -4 | · | 5 | 62* | 16
CN(C)c1cc(Nc2ccc(O)cc2)c([N+](=O)[O-])c2nonc12 | -47 | 0 | -19 | · | -3 | ·
Cc1ccc(C(O)c2ncc(-c3ccccc3)[nH]2)c(C)c1 (stereo unspecified) | · | · | -22 | · | · | ·
Cc1ccc(S(=O)(=O)N(C)C[C@@H]2OCc3cnnn3CCCC(=O)N([C@H](C)CO)C[C@H]2C)cc1 | · | · | 8 | · | · | ·
CCCS(=O)(=O)NC(=O)C1(C)CCCN(C(=O)c2cncc(Br)c2)C1 (stereo unspecified) | · | · | 4 | · | · | ·
SMILES | Lipid droplet | PPC-1+TRAIL kill | H9c2 TAG inh | STAT1 inh | Platelet DG rel | STAT3 blocker
Clc1cccc(-c2cc3nc4c(c(N5CCN(c6cnccn6)CC5)n3n2)CCCC4)c1 | 5 | 26 | 62* | -8 | · | -3
CNC(=O)C[C@@H]1C(=O)N(CCc2ccccc2)CC1(C)C | · | · | -10 | · | · | ·
O=C(NC(=O)c1ccccc1O)c1ccc(C(F)(F)F)cc1 | -10 | 20 | -8 | · | 1 | ·
Cc1ccccc1C(=O)Oc1ccccc1N1C(=O)C2CC=CCC2C1=O (stereo unspecified) | -30 | 35 | · | 17 | 0 | 0
O=C(NC1=NCCS1)C1COc2ccccc2O1 (stereo unspecified) | · | 29 | 11 | 77* | 19 | 99*
COc1ccc(C(=O)O/N=C(/C)c2cccs2)cc1 | 18 | -4 | 3 | -21 | 59* | 1
O=C(Cc1cn2ccsc2n1)Nc1ccccn1 | · | -2 | · | 7 | -13 | 6
CCN1CCN(c2ncnc3c2cnn3-c2ccccc2)CC1 | · | -4 | -3 | -19 | 13 | 14
c1ccc(N=Nc2ccc3cccccc2-3)cc1 | · | · | 96* | · | 2 | ·
Cc1cnc(C)c(N2CCN(Cc3nc(-c4ccccc4)no3)CC2)n1 | 9 | 16 | -3 | -5 | 50* | 5
CCN(CC)CC(=O)Nc1ccc(-c2nc3cc(NC(=O)CN(CC)CC)ccc3o2)cc1 | 3 | 13 | 48 | -8 | -1 | 0
CCOc1cc(/C=N/NC(=O)N/N=C/c2ccc(O)c(OCC)c2)ccc1O | · | · | · | · | 58* | ·
O=C(CN1C(=O)c2ccccc2S1(=O)=O)c1ccccc1 | 7 | 20 | 8 | 62* | · | 65*
CCc1c(C)nc2ncnn2c1NCCc1ccccc1 | · | 12 | -41 | 12 | 1 | 42
COc1cc(CCC(=O)OCC(=O)NCCc2ccc(S(N)(=O)=O)cc2)cc(OC)c1OC | · | · | 6 | · | · | ·
CC1(C(=O)NS(=O)(=O)c2cccc(C#N)c2)CCN1C(=O)c1cccc2ccccc12 (stereo unspecified) | · | · | -8 | · | · | ·
COC(=O)[C@]1(C)N[C@H](CN(C)C(=O)C2CCCCC2)[C@@H]2C(=O)N(Cc3ccccc3)C(=O)[C@@H]21 | · | · | -3 | · | · | ·
Cc1ccc(C(=O)N/C(=C\c2ccc(-c3ccccc3[N+](=O)[O-])o2)C(=O)NCCN(C)C)cc1 | 4 | · | 57* | · | -8 | ·
CCN(CC(=O)Nc1ccc2c(c1)OCCO2)C(=O)c1ccc([N+](=O)[O-])s1 | · | · | 1 | · | · | ·
CSc1ccc(/C=N/NC(=O)c2cccc(O)c2)cc1 | · | 54* | -17 | 4 | 72* | 47*
CCOC(=O)N1CCN(C(=O)c2ccc(CS(=O)c3cccc(C)c3)o2)CC1 (stereo unspecified) | · | · | -28 | · | · | ·
C[C@@H]1CN([C@H](C)CO)C(=O)CCCn2nncc2CO[C@@H]1CN(C)S(=O)(=O)c1ccc(-n2cccn2)cc1 | · | · | -2 | · | · | ·
CCOc1ccc(Nc2nc(N)c3ccccc3n2)cc1 | · | · | · | · | 90* | ·
CCCC(=O)Nc1ccc(C2C(=O)c3ccccc3C2=O)cc1 | 2 | · | 19 | · | 28 | ·
Cc1ccc(-n2ncc3c(N4CCCC(C)C4)ncnc32)c(C)c1 (stereo unspecified) | -3 | 21 | -28 | · | -15 | ·
